# Source: PubChem (several laboratories)
# EBI2 block: blocks human EBI2 receptor beta-arrestin signaling | P32249 | EBI2 beta-arrestin recruitment, luminescence, 7a,25-OHC stimulated | inhibition, % at 5 µM | 360,000 tested, 0.81% active; in the data active = inhibition above about 38%;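 also: enzyme fragment complementation signal reports receptor beta-arrestin coupling in cells; 0% = agonist plus DMSO wells and 100% = wells without agonist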
# Target sequence (P32249 whole entry, looked up, the tested form may be a part): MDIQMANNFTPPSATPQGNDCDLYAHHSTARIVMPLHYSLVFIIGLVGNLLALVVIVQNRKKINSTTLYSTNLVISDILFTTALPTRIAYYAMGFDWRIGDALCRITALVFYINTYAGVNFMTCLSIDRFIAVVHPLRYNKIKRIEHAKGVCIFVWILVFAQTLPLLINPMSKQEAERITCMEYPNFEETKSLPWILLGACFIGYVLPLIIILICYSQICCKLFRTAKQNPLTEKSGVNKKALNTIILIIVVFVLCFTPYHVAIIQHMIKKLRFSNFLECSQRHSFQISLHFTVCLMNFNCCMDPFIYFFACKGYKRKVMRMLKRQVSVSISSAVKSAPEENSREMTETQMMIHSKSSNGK
# APJ antag: APJ receptor antagonism; P35414; CHO-K1 APJ beta-arrestin complementation, luminescence; inhibition, % at 20 µM; 330,000 tested, 0.32% active; AID 2521;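 active = inhibition above about 40% at 20 µM, limit read from the data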;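 also: cells challenged with 10 nM apelin-13 agonist together with compound; plate controls were apelin-13 plus DMSO wells for no effect and DMSO wells lacking apelin-13 for full effect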
# m5-HT2A agonist: activates the mouse 5-HT2A serotonin receptor. AID 624169. 360,000 tested, 0.66% active. CHO-K1 mHTR2A beta-arrestin complementation, luminescence; percent of 30 µM serotonin response. activation, % at 7.6 µM;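 active = activation above a run cutoff, the mean activation of all tested compounds plus 3 SD, cut at about 14% in these data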;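 also: 0% = plate median of compound wells and 100% = 30 µM serotonin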
# APJ ag: APJ receptor agonism | P35414 | CHO-K1 APJ PathHunter beta-arrestin, luminescence; 0% DMSO wells, 100% apelin | activation, % at 20 µM | 330,000 tested, 0.11% active;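 active = activation more than six SD over the plate average, tested at 20 µM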;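 also: 0% = DMSO alone and 100% = apelin-13 at 10 nM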
#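 Test system – PathHunter CHO-K1 APJ (AGTRL-1) beta-arrestin reporter cells · Input – 1000 cells/well · Compound – single test compound dose, 20 µM final, 1% DMSO · Times – compound stimulation 90 min at 25 °C, detection 60 min · Technique – beta-gal luminescence · Read-out basis – APJ–arrestin association signal · Control set – negative DMSO alone, positive Apelin-13 at 10 nM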
# CXCR6 inh: inhibitors of human CXCR6 receptor; inhibition, % at 20 µM; AID 602244; O00574; CHO-K1 PathHunter CXCR6 beta-arrestin, luminescence; 360,000 tested, 0.36% active; in the data active = inhibition above about 34%, passing the limit was not always enough;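 also: antagonist mode with CXCL16 agonist at 10 nM final; 0% = 10 nM CXCL16 with DMSO and 100% = unstimulated wells without agonist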
# CCR6 antag: antagonists of human CCR6 receptor | AID 493098 | CHO-K1 CCR6 PathHunter beta-arrestin, luminescence, CCL20-stimulated | 340,000 tested, 0.49% active | P51684 | inhibition, % at 20 µM;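 active = compounds whose inhibition of the agonist-driven luminescence signal at 20 µM reaches about 50%, limit read from the data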;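 also: cells stimulated with CCL20 at 14 nM final; plate controls were DMSO with CCL20 for no effect and DMSO without agonist for full effect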
# EBI2 conf: confirmation of human EBI2 receptor antagonists; shares compounds with EBI2 block; EBI2 beta-arrestin luminescence, 7a,25-OHC antagonism; inhibition, % at 5 µM; 2,400 tested, 29% active; AID 651997;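 active = inhibition of at least 50%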
# EBI2 agonist: EBI2 agonism counter-screen; AID 652000; shares compounds with EBI2 block; EBI2-expressing cells, agonist mode, luminescence, 60 min; 0% vehicle, 100% 7α,25-dihydroxycholesterol control; 2,400 tested, under 10 active; activation, % at 5 µM;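 active = activation of at least 50%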
# bGal cs: inhibits E. coli beta-galactosidase, counter-screen for EBI2 antagonists; shares compounds with EBI2 block; purified beta-galactosidase, luminescent Galacton Star, 15 min; inhibition, % at 5 µM; 2,400 tested, 1% active;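 active = replicate-average signal at least 3 plate SD below neutral wells, shown as high inhibition, flagging enzyme-inhibiting false positives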;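 also: 0% = DMSO wells with enzyme and 100% = wells lacking enzyme; higher means stronger loss of beta-gal luminescence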
# The depositor's hits bear a star; nt = not tested or not shown. Shown are actives, neighbours in structure and some others; about 2.1% of the full set was active somewhere.
SMILES,EBI2 block,APJ antag,m5-HT2A agonist,APJ ag,CXCR6 inh,CCR6 antag,EBI2 conf,EBI2 agonist,bGal cs
Cc1c(N2C(=O)CSC2c2ccc(F)cc2)c(=O)n(-c2ccccc2)n1C (configuration not stated),7,-2,7,-2,9,13,nt,nt,nt
CN(Cc1ccccc1)C(=O)c1cc2cc(F)ccc2[nH]1,55*,-2,-3,0,5,10,58*,0,7
CC1CC(C)CN(C(=O)COC(=O)c2ccc3ccccc3n2)C1 (configuration not stated),-5,-17,11,6,3,6,nt,nt,nt
COc1ccc(-c2cn(Cc3ccc4c(c3)C(=O)c3ccccc3C4=O)nn2)cc1,-11,-108,0,19,-10,6,nt,nt,nt
COc1cc2c(cc1OC)C(c1ccc(-c3ccc(Cl)cc3Cl)o1)=NCC2,74*,-5,-5,-1,-3,-1,66*,-1,-17
CC1(C)Cc2c(C#N)c(SCCC#N)nc(N3CCOCC3)c2CS1,69*,-6,-1,0,-8,13,39,0,2
Cc1oc(-c2cc(F)ccc2F)nc1CN1CCCN(C(=O)c2ccco2)CC1,9,15,0,0,2,8,nt,nt,nt
Cc1ccc([N+](=O)[O-])cc1S(=O)(=O)Nc1ccc(C(=O)N2CCN(C(=O)c3ccco3)CC2)cc1,-1,14,-4,-2,3,8,nt,nt,nt
O=C1NC(Cc2ccccc2)c2nc3cc(Cl)ccc3c(=O)n2-c2cc(Cl)ccc21 (configuration not stated),nt,1,nt,-3,nt,nt,nt,nt,nt
O=C(c1cc2cc(Cl)ccc2o1)N1CCCCCC1,47*,9,-9,1,0,9,20,1,12
CCN(Cc1ccc2c(c1)OCCO2)C(=O)CN1C(=O)NC2(CCc3ccccc32)C1=O (configuration not stated),-1,6,-7,-5,-2,-2,nt,nt,nt
O=C(COc1ccccc1)Nc1nnc(-c2ccc3c(c2)CCCC3)o1,-2,-67,0,-4,12,14,nt,nt,nt
O=C(CSc1cnc2ccccc2n1)NC1CCCC1,2,6,3,1,0,-1,nt,nt,nt
Cc1ccc(C)c(OCCC(=O)N2CCN(S(=O)(=O)c3cc(C)ccc3C)CC2)c1,66*,11,-3,-1,3,5,44,5,8
Cc1cc(N2CCN(c3nc(-c4ccccc4)cs3)CC2)c2ccccc2n1,55*,5,-3,-2,8,7,33,1,5
COc1ccc(C(c2nnnn2C(C)(C)C)N2CCN(C/C=C/c3ccccc3)CC2)cc1 (configuration not stated),37,nt,-8,nt,12,nt,nt,nt,nt
Cc1cccc(N2CCN(c3cccc(C)c3)C2c2cccnc2)c1,14,-12,-4,-1,-10,12,nt,nt,nt
CC(=O)Nc1ccc(Nc2cc(C)nc3c(-c4ccc(Cl)cc4)cnn23)cc1,53*,4,2,-2,-11,-11,42,0,-14
CC1(C)Cc2c(sc(NC(=O)C(=O)N3CCCCC3)c2C(=O)O)CO1,-3,10,1,-4,1,0,nt,nt,nt
O=C(NC(c1ccc(F)cc1)c1ccc2ccccc2n1)C1CCN(CCOc2ccc(Cl)cc2)CC1 (configuration not stated),73*,nt,-1,nt,8,nt,51*,1,4
O=C(CSc1ccc(Br)cc1)N1CCN(S(=O)(=O)c2ccccc2)CC1,90*,-4,-3,-7,0,-5,67*,1,6
CCc1ccc2oc(C(=O)N3CCN(C)CC3)cc(=O)c2c1,45*,15,0,-5,-11,5,8,1,6
CC(=O)N(Cc1ccco1)c1nc(C(=O)Nc2ccc(Cl)cc2)c(C)s1,61*,5,-2,-1,6,25,17,1,7
O=C1CCN(Cc2ccccc2)C=C1c1ccc(C(F)(F)F)cc1,69*,3,1,-2,0,18,48,-1,-15
O=C(/C=C/c1cccc(F)c1)N1CCN(c2ccccn2)CC1,77*,-22,5,-1,6,4,61*,0,-6
SMILES,EBI2 block,APJ antag,m5-HT2A agonist,APJ ag,CXCR6 inh,CCR6 antag,EBI2 conf,EBI2 agonist,bGal cs
C=CCOc1ccc(/C=C/C(=O)OCC(=O)NCC(=O)Nc2c(C)cc(C)cc2C)cc1,-5,-31,2,-5,2,7,nt,nt,nt
CC1(C(=O)Nc2cccc3ncccc23)CCN1C(=O)Cc1ccc(-c2ccccc2)cc1 (configuration not stated),69*,nt,-1,nt,-12,nt,35,-2,-6
COCCN(C(=O)c1cc(-c2ccncc2)nc2ccccc12)c1c(N)n(CC(C)C)c(=O)[nH]c1=O,-5,-3,8,0,3,8,nt,nt,nt
CN(C)S(=O)(=O)c1ccc(C(=O)NCC(=O)N/N=C/c2ccccc2Cl)cc1,72*,14,8,0,-14,6,30,0,9
O=C(CSc1ccc(Cl)cc1)Nc1ccccc1Oc1ccccc1,55*,13,8,0,-9,11,24,0,-11
CC(=O)c1ccc(OCCCC(=O)N2CCN(S(=O)(=O)c3cccs3)CC2)cc1,49*,-2,0,7,-4,5,48,-1,-14
CCOc1ccc(-c2nc(N)ncc2-c2ccc(Cl)cc2)c(O)c1,59*,15,11,-4,-2,-11,26,1,-9
CCOc1ccc(NC(=S)Nc2cc(-c3ccccc3)[nH]n2)cc1,42*,10,-5,-3,-3,0,19,0,6
CC(C)(C)C1CCc2onc(C(=O)Nc3cnn(Cc4ccc(F)cc4)c3)c2C1 (configuration not stated),44*,-18,3,-5,-4,-7,8,-2,-7
COc1cccc(CN2CCNC(=O)C2CC(=O)NC2CCCC2)c1OC (configuration not stated),-5,8,1,3,-6,2,nt,nt,nt
COc1cc(/C=C/C(=O)N2CCN(c3ccccn3)CC2)cc(OC)c1OC,16,-19,2,1,-7,5,nt,nt,nt
CC(=O)CSc1nc2ccc(Nc3nc(N4CCOCC4)nc(N4CCOCC4)n3)cc2s1,44*,-12,-1,0,-1,-1,22,-1,-14
O=C(COC(=O)c1cc(=O)[nH]c2ccccc12)NCc1ccc(Cl)cc1,0,14,11,-1,2,5,nt,nt,nt
